Assays:
Leishmania major [1] = experiment: Antileishmanial activity against promastigote stage of Leishmania major Friedlin clone V1 assessed as parasite survival after 72 hrs by luciferase reporter gene assay; assay type: functional; conditions: Friedlin clone V1, 72 h, read-out: LD50 (the source's name)
Procedure, shortened: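 Luciferase-expressing L. major Friedlin clone V1 promastigotes exposed to compound for 72 h; Amphotericin B served as positive control. Lethality is expressed as LD50.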

LLC-MK2 = experiment: Cytotoxicity against monkey LLC-MK2 cells after 96 hrs by Alamar Blue assay; assay type: cell-based; conditions: Macaca mulatta, LLC-MK2, 96 h
[2] = Cytotoxicity against mouse intraperitoneal macrophages after 48 hrs by Alamar Blue assay; assay type: cell-based; conditions: Peritoneal macrophage cell
Leishmania major [3] = experiment: Antileishmanial activity against promastigote stage of Leishmania major assessed as induction of intracellular reactive oxygen species generation at 3 uM preincubated for 24 hrs followed by H2DCFDA probe addition measured after 20 mins by fluorescence microplate reader analysis relative to vehicle-treated control; assay type: functional
Procedure, shortened: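 L. major promastigotes exposed 24 h (3 µM for the single-concentration read). H2DCFDA then added and incubated a further 20 min at 37 °C; fluorescence read on a microplate reader and expressed relative to 1% DMSO vehicle. Medium-only also served as negative control; hydrogen peroxide 100 µM as positive control.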

U2OS = experiment: Cytotoxicity against human U2OS cells after 96 hrs by Alamar Blue assay; assay type: cell-based
RAW264.7 = experiment: Cytotoxicity against mouse Raw264.7 cells after 96 hrs by Alamar Blue assay; assay type: cell-based; conditions: RAW264.7, 96 h
Leishmania major [4] = experiment: Antileishmanial activity against amastigote stage of Leishmania major in starch-activated mouse intraperitoneal macrophages assessed as inhibition of intracellular parasite proliferation at 5 uM after 48 hrs by annexin-V 488/DAPI staining-based microplate confocal microscopic analysis relative to control; assay type: functional
Procedure, shortened: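 Macrophages infected 24 h after plating with L. major metacyclic promastigotes at 10 parasites per cell, then treated 48 h at 5 µM. Fixed, stained with annexin-V 488 and DAPI; infected cells (5 or more amastigotes per macrophage) and amastigotes counted by high-content confocal imaging. Negative control 1% DMSO; positive control amphotericin B 25 µM.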

Row | SMILES | LC50 (Leishmania major [1]) | other results
1 | CCOC(=O)c1ccc(NC2CCCCC2)c(N(Cc2ccccc2)Cc2ccccc2)c1 | > 10 µM | 
2 | CCOC(=O)c1ccc(NC2CCCCC2)c(NCc2cccc(Cl)c2)c1 | > 10 µM | 
3 | CCOC(=O)c1ccc(NC2CCCCC2)c(NC(=O)OC)c1 | > 10 µM | 
4 | CCOC(=O)c1ccc(NC2CCCCC2)c(NCc2ccccc2[N+](=O)[O-])c1 | > 10 µM | 
5 | CCOC(=O)c1ccc(NC2CCCCC2)c(NCc2cccc(F)c2)c1 | > 10 µM | 
6 | CCOC(=O)c1ccc(NC2CCCCC2)c(NCc2ccc(OC)cc2)c1 | > 10 µM | 
7 | CCCCCCCCCCOC(=O)c1cc(N)c(NC2CCCCC2)cc1F | > 10 µM | 
8 | CCOC(=O)c1ccc(NC2CCCCC2)c(NCc2ccc(F)c(C#N)c2)c1 | > 10 µM | 
9 | CCOC(=O)c1ccc(NC2CCCCC2)c(NCc2cccc(OC)c2)c1 | 4.98 µM | 
10 | CCOC(=O)c1ccc(N[C@H]2CC[C@H](N)CC2)c(N)c1 | > 10 µM | 
11 | CCOC(=O)c1ccc(NC23CC4CC(CC(C4)C2)C3)c(NCc2ccncn2)c1 | > 10 µM | 
12 | CCOC(=O)c1ccc(NC2CCCCC2)c([N+](=O)[O-])c1 | > 10 µM | 
13 | CCOC(=O)c1ccc(NC2CCCCC2)c(N)c1 | 28.8 µM | IC50 (LLC-MK2): > 240 µM
14 | Nc1cc(C(=O)OCCN2CCOCC2)ccc1NC1CCCCC1 | > 10 µM | 
15 | CCOC(=O)c1ccc(NC2CCCCC2)c(NCc2cc(F)cc(Br)c2)c1 | > 10 µM | 
16 | CCOC(=O)c1ccc(NC2CCCCC2)c(NCc2ccccc2)c1 | 3.34 µM | IC50 [2]: > 80 µM; fold change (FC) (Leishmania major [3]): 1.75; IC50 (U2OS): > 80 µM; IC50 (RAW264.7): > 80 µM; inhibition at 5 µM (Leishmania major [4]): 80%
17 | CCOC(=O)c1ccc(NC2CCC(C(C)(C)C)CC2)c(NCc2ccccc2)c1 (stereo not drawn) | > 10 µM | 
18 | CCOC(=O)c1cc(N)c(NC2CCCCC2)cc1F | > 10 µM | 
19 | O=C(O)c1ccc(NC2CCCCC2)c(NCc2ccccc2)c1 | > 10 µM | 
20 | CCOC(=O)c1ccc(NC2CCCCC2)c(NCc2ccc(C(=O)OC)cc2)c1 | > 10 µM | 
21 | CCOC(=O)c1ccc(NC2CCOCC2)c(N)c1 | > 10 µM | 
22 | CCOC(=O)c1ccc(NC2CCCCC2)c(NCc2ccc(C#N)cc2)c1 | > 10 µM | 
23 | CCOC(=O)c1ccc(NC2CCC(C(C)(C)C)CC2)c(NCc2ccncn2)c1 (stereo not drawn) | 4.92 µM | 
24 | CCOC(=O)c1cc(NCc2ccncn2)c(NC2CCCCC2)cc1F | 9.49 µM | 
25 | CCOC(=O)c1ccc(NC2CCCCC2)c(NCc2ccc([N+](=O)[O-])cc2)c1 | > 10 µM | 
26 | CCOC(=O)c1ccc(NC23CC4CC(CC(C4)C2)C3)c(NCc2ccccc2)c1 | > 10 µM | 
27 | CCOC(=O)c1cnc(NC2CCCCC2)c(N)c1 | > 10 µM | 

From ChEMBL document CHEMBL3632600, “Novel arylalkylamine compounds exhibits potent selective antiparasitic activity against Leishmania major” (Bioorg Med Chem Lett, 2015)
